Screening data from PubChem BioAssay.
A selection: hits, their analogues and other compounds. The true share with any hit is near 11%.
mHtt clearance: clearance of mutant huntingtin inclusions, primary screen, imaging, HeLa Exon1htt(103Q)mCFP, confocal imaging; aggregate imaging; zero = plate's median compound well; inhibition, % at 1.5 µM; 0.42% of 47,000 active; AID 853, 2007;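 active = inhibition of aggregate fluorescence above about 70%, also judged a hit by eye on the cell image, limit read from the data, passing the limit was not always enough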;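 also: cells exposed to compound for three days before fixation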
RORA act: activators of orphan receptor RORA, primary screen, cell-based, luminescence. Nuclear receptor ROR-alpha (Homo sapiens), P35398. 1.5% of 65,000 active. activation, % at 10 µM. CHO-K1 Gal4-RORA LBD luciferase reporter; percent increase over mock-subtracted basal signal;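 active = activation above the mean of all tested compounds plus 3 SD, cut at about 49% in these data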;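 also: 0% = DMSO-treated RORA cells and 100% = added signal equal to DMSO minus mock-transfected cells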
M1 antagonist: antagonists of rat M1 muscarinic receptor; Muscarinic acetylcholine receptor M1 (Rattus norvegicus), P08482; CHO-M1 cells, Fluo-4 calcium, ACh EC80 antagonist mode; active compounds read low; B-score at 10 µM; 3.4% of 64,000 active; AID 628, 2007;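 active = calcium fluorescence response, raw or row-and-column corrected B-score, differing from the plate sample mean either way at a set confidence level, mostly lower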
SF-1 act: activators of human SF-1, primary screen, cell-based, CHO-K1, Gal4-SF-1 LBD, luciferase luminescence. 1.9% of 65,000 active. Steroidogenic factor 1 (Homo sapiens), Q13285. AID 522, 2006. activation, % at 10 µM. CHO-K1 Gal4-SF-1 LBD luciferase reporter; % increase over DMSO SF-1-specific signal;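 active = activation above the mean activation of all tested compounds plus 3 SD, cut at about 50% in these data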
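Material: CHO-K1 cells with Gal4–hSF-1 LBD chimera plus Gal4-driven luciferase / Input: 4,000 CHO-K1 cells per well / Incubation: compound exposure 20 h at 37 °C / Signal: luminescence read 15 min after SteadyLite luciferase reagent, after room-temperature equilibration / Read-out: percent activation versus DMSO / Benchmarks: DMSO negative control and −SF1 background wells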
M1 agonist: M1 muscarinic receptor agonists, primary screen, CHO-M1 cells, Fluo-4 calcium, agonist mode; Fluo-4 calcium fluorescence; active compounds read high; Muscarinic acetylcholine receptor M1; 3% of 64,000 active; B-score at 10 µM;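 active = fluorescence rise, raw or as B-score row- and column-corrected plate score, outside the 99.7% band of its plate's samples, either direction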
D1 mod: D1 CRE-luciferase signal change, two-sided – cell-based, HEK293 D1, dopamine EC30, D1 allosteric modulator project, primary screen | D(1A) dopamine receptor (Homo sapiens), P21728 | dopamine EC30 potentiation; actives deviate in either direction | B-score at 10 µM | 5.9% of 58,000 active | AID 641, 2007;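 active = luminescence count or its row- and column-corrected plate score outside the 99.7% band of the plate's sample wells, on either side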
Target sequence (P21728 whole entry, looked up): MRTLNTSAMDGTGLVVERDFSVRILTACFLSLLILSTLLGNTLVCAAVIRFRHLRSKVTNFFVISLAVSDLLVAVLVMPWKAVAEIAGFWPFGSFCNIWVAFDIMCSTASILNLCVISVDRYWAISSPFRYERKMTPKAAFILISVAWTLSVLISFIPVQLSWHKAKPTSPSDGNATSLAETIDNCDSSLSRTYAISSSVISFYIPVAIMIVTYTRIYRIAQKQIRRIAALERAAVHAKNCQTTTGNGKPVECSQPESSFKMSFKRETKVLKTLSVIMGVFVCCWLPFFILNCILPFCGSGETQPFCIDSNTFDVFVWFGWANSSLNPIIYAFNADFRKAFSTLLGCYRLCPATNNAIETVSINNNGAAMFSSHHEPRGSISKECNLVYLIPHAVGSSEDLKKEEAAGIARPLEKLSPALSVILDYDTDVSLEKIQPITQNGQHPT
D1 mod confirm: D1 receptor positive allosteric modulators, retest, confirmation, cell-based, HEK293 D1, CRE-luciferase, duplicate; dopamine EC30 potentiation; active compounds read high; shares compounds with D1 mod; AID 642, 2007; 88% of 2,200 active; luminescence at 10 µM;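 active = luminescence in either of two replicates above the same-plate mean plus 3 SD of the low-dose dopamine control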
D1 no dopamine: D1 receptor agonism without dopamine, confirmation, mechanism study for D1 allosteric modulator project, cell-based, HEK293 D1, CRE-luciferase, secondary assay 1. shares compounds with D1 mod. luminescence at 10 µM. luminescence, no dopamine; active compounds read high. 0.8% of 1,900 active; in the data active = luminescence above about 3900
Isoprot counter: counter-screen for D1 modulators: isoproterenol response in HEK293 cells. HEK293 D1 CRE-luciferase, isoproterenol EC30 counter-screen. calls only at 10 µM. shares compounds with D1 mod. 63% of 2,200 active. AID 647;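 active = luminescence in either replicate above plate mean of wells with a partly effective reference agonist dose plus 3 SD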;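 also: isoproterenol raises cAMP through native beta-adrenoceptor Gs so signal bypasses D1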
Starred values were filed as active, the others as inactive; i = inactive; nt = no result given; + = active, no number.

SMILES	mHtt clearance	RORA act	M1 antagonist	SF-1 act	M1 agonist	D1 mod	D1 mod confirm	D1 no dopamine	Isoprot counter
N#Cc1cc2c(nc1SCc1cccnc1)CCCCC2	58	12	-1.5	9	0.97	10*	23880*	1748	+
COc1cc(OC)nc(NC2OC(=O)c3ccccc32)n1 (configuration not stated)	1	-2	0.56	14	0.041	0.11	nt	nt	nt
CC(=O)c1c(C)cc(C)c(CSc2nc(C)cc(=O)[nH]2)c1C	nt	-11	0.0052	-8	-0.2	nt	nt	nt	nt
c1ccc(Cc2nn3c(C4COc5ccccc5O4)nnc3s2)cc1 (configuration not stated)	22	8	nt	6	0.098	6*	14652*	1492	+
CC(C)C(NS(=O)(=O)c1ccc2c3c(cccc13)C(=O)N2)C(=O)O (configuration not stated)	-37	15	-0.076	-11	0.15	7*	5048	nt	i
CCCCN(C)C(=O)c1coc(=O)c2ccccc12	nt	-16	0.0044	0	-0.23	3.1*	5824	nt	i
CCCn1c(SCC(=O)Nc2ccccc2C(=O)OC)nc2c1c(=O)n(C)c(=O)n2C	41	-11	-0.79	-1	-0.056	8.5*	12220*	1740	+
O=S(=O)(Nc1nc2ccccc2nc1NCC1CCCO1)c1cccs1 (configuration not stated)	46	-16	0.15	3	-0.24	8.6*	15576*	2020	+
CN=C1SC(CC(=O)Nc2cc(Cl)ccc2Cl)C(=O)N1C (configuration not stated)	nt	-26	-0.023	-8	-0.87	0.012	nt	nt	nt
Cc1ccc(Cn2c(CN(C)Cc3ccccc3)nc3c2c(=O)n(C)c(=O)n3C)cc1	nt	-3	-0.18	0	-0.26	4.9*	8728*	1740	+
O=C(CN(C(=O)CCC(=O)Nc1nccs1)c1ccc(F)c(Cl)c1)NCc1ccco1	nt	18	0.47	5	1.7	0.29	nt	nt	nt
O=C(CC1(O)C(=O)Nc2ccccc21)c1cccnc1 (configuration not stated)	nt	-16	0.43	21	-0.011	-0.093	nt	nt	nt
Cc1ccc(CN(C)C(=O)C2CCCN2C(=O)c2cccs2)o1 (configuration not stated)	8	-16	0.014	-6	1.1	nt	nt	nt	nt
FC(F)(F)c1cc(-c2ccco2)nc(-n2nc(C(F)(F)F)cc2C2CC2)n1	nt	2	0.044	0	0.68	5.3*	5828	1672	+
COc1ccc(C=O)cc1CSc1nnc(COc2cccc3cccnc23)o1	-18	nt	nt	nt	nt	nt	nt	nt	nt
CCn1cc(C(=O)NCc2ccccc2OC)c(=O)c2cc(S(=O)(=O)N(C)C)ccc21	nt	-7	-0.15	-7	-0.68	7.8*	13952*	1756	+
COC(=O)CN(C#N)c1nc(OC)nc(N(C)C)n1	57	5	-0.33	-12	-0.4	-0.76	nt	nt	nt
Nc1nnc(-c2ccccc2)c(-c2ccccc2)n1	30	-7	0.087	-7	-0.37	20*	20640*	1704	+
Cn1c(-c2ccccc2)cc2c3no[n+]([O-])c3ccc21	i	-66	0.14	-73	0.18	-1.3	nt	nt	nt
C#CCN(C#N)c1nc(NCC)nc(NC(C)C)n1	48	-5	1.1	8	-0.11	17*	18300*	1652	+
O=C(CCNS(=O)(=O)c1cccs1)N1CCc2ccccc2C1	21	45	0.032	41	0.7	3.4*	4796	nt	+
CCN(CC)CCn1c2ccccc2c2nc(C)sc21	42	28	0.11	13	-0.025	-1.7	nt	nt	nt
